Tests used:
[1] = system: HeLa; assay: Inhibition of macromolecular synthesis in HeLa cells assayed by the incorporation of radioactive thymidine into DNA; assay type: functional, cell-based; details: Homo sapiens
In short: (§1)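 HeLa S3 suspension culture in MEM with 5% fetal calf serum and 2 mM L-glutamine. Cells incubated with 0.5 μCi of labeled precursor: [methyl-3H]thymidine for DNA, [5,6-3H]uridine (40 Ci/mmol) for RNA, L-[4,5-3H]leucine (56 Ci/mmol) for protein. Synthesis rate taken as precursor uptake into cold TCA-insoluble material.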

[2] = system: HeLa; assay: Inhibition of HeLa cells growth (cytotoxicity); assay type: functional; details: Homo sapiens, read-out: ID50 (the source's name)
In short: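 HeLa cells in complete medium, grown to 1.7 × 10^5/mL (100 mL culture). Incubated 16 h with varying concentrations of inhibitor, then growth inhibition assessed.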

[3] = system: HeLa; assay: Inhibition of macromolecular synthesis in HeLa cells assayed by the incorporation of radioactive uridine into RNA; assay type: functional, cell-based; details: Homo sapiens; in short: as §1
[4] = system: HeLa; assay: Inhibition of macromolecular synthesis in HeLa cells assayed by the incorporation of radioactive leucine into protein; assay type: functional, cell-based; details: Homo sapiens; in short: as §1
[5] = Compound was evaluated for its half-life when nucleophile was added in solution buffered at pH 7.2 in the presence of aminoethanol; assay type: ADME; details: buffered solution with added nucleophile (aminoethanol)
In short: (§2)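 Half-life of each compound measured in aqueous solution buffered at pH 7.2 with a nucleophile, glutathione or aminoethanol, added. Reaction followed kinetically as disappearance of the propenal.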

[6] = Compound was evaluated for its half-life when nucleophile was added in solution buffered at pH 7.2 in the presence of glutathione; assay type: ADME; details: buffered solution with added nucleophile (glutathione); in short: as §2

IC50 [1] [µM]	IC50 [3] [µM]	IC50 [4] [µM]	half-life [5] [h]	half-life [6] [min]	Compound	IC50 [2] [µM]
30	30	30	–	–	O=C/C=C/n1ccc(=O)[nH]c1=O	4
> 100	> 100	> 100	–	–	Nc1ccn(/C=C/C=O)c(=O)n1	15
> 100	> 100	> 100	–	–	Cc1cn(/C=C/C#N)c(=O)[nH]c1=O	–
10	15	15	–	–	Cc1cn(C)c(=O)n(/C=C/C=O)c1=O	3
> 100	> 100	> 100	–	–	Cc1cn(/C=C/CO)c(=O)[nH]c1=O	–
> 100	50	> 100	–	–	Nc1nc(O)c2ncn(/C=C/C=O)c2n1	24
60	100	100	–	–	CCOC(=O)/C=C/n1cnc2c(N)ncnc21	–
60	> 100	80	–	–	O=C/C=C/n1cc(C(F)(F)F)c(=O)[nH]c1=O	–
> 100	> 100	> 100	–	–	CC(=O)/C=C/n1cc(C)c(=O)[nH]c1=O	–
23	100	25	18	3.5	Cc1cn(/C=C/C=O)c(=O)[nH]c1=O	1
20	20	20	–	–	Cc1cn(COCCO)c(=O)n(/C=C/C=O)c1=O	6
30	> 100	> 100	15	2.1	Nc1ncnc2c1ncn2/C=C/C=O	2
40	100	> 100	–	–	Cc1cn([C@@H]2O[C@H](CO)[C@@H](O)[C@@H]2O)c(=O)n(/C=C/C=O)c1=O	40
> 100	100	> 100	–	–	Cc1cn([C@@H]2O[C@H](CO)[C@@H](O)[C@H]2O)c(=O)n(/C=C/C=O)c1=O	–
0.8	15	15	–	–	O=C/C=C/n1c(=O)ccn([C@H]2C[C@H](O)[C@@H](CO)O2)c1=O	1
100	100	> 100	–	–	N#C/C=C/n1c(=O)ccn([C@H]2C[C@H](O)[C@@H](CO)O2)c1=O	–
1.5	6	> 100	–	–	CC(=O)/C=C/n1c(=O)ccn([C@H]2C[C@H](O)[C@@H](CO)O2)c1=O	6
0.5	20	15	25	8	Cc1cn([C@H]2C[C@H](O)[C@@H](CO)O2)c(=O)n(/C=C/C=O)c1=O	1
5	5	> 100	–	–	Cc1cn([C@H]2C[C@H](O)[C@@H](CO)O2)c(=O)n(/C=C/CO)c1=O	60
0.3	80	15	–	–	O=C/C=C/n1c(=O)c(I)cn([C@H]2C[C@H](O)[C@@H](CO)O2)c1=O	20
> 100	> 100	> 100	–	–	Cc1cn(/C=C/C=N/O)c(=O)[nH]c1=O	–
> 100	> 100	> 100	–	–	O=C/C=C/n1cc(CO)c(=O)[nH]c1=O	–
60	90	40	–	–	O=C/C=C/n1cc(F)c(=O)[nH]c1=O	3
10	3	> 100	–	–	O=C/C=C/n1c(=O)ccn(C2O[C@H](CO)[C@@H](O)[C@H]2O)c1=O (stereo partly drawn)	9

— ChEMBL document CHEMBL1122709, “Synthesis and biological activity of a new class of cytotoxic agents: N-(3-oxoprop-1-enyl)-substituted pyrimidines and purines” (J Med Chem, 1984)
